The test system of data set [1] is Plasmodium falciparum. Put plainly: Antimalarial activity against chloroquine and pyrimethamine-resistant early trophozoite stage of Plasmodium falciparum W2 in human red blood cells assessed as [3H]hypoxanthine uptake after 96 hrs. Format: functional, organism-based. The gist of the method: (§1)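 P. falciparum cultured in RPMI-1640-LPLF with 10% human plasma, sorbitol-synchronised; assay started with >90% rings at 0.5% parasitaemia, 2% haematocrit in hypoxanthine-free medium. Ten 2-fold serial dilutions for 96 h, [3H]-hypoxanthine (0.2 µCi/well) added at ~48 h. IC50 from non-linear regression of incorporation versus log concentration; three independent experiments, mean ± SD.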

Data set [2] in a line: Cytotoxicity against thioguanine-resistant human C32TG cells harboring HGPRT deletion mutant assessed as inhibition of cell proliferation after 4 days by Coulter counter analysis. Format: cell-based. An outline of the steps: (§2)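 Cell proliferation in human A549 lung carcinoma, C32 melanoma and C32-TG (thioguanine-resistant, HGPRT-deficient C32 mutant) cells. Seeded at 7,500 (A549) or 15,000 (C32, C32-TG) cells per well; serial compound dilutions added 24 hr later. Four days at 37 °C, then trypsinized and counted by Coulter Counter. CC50 = concentration giving 50% proliferation versus untreated cells, by extrapolation; mean ± SEM of two or three independent tests.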

Data set [3] in a line: Cytotoxicity against human A549 cells assessed as inhibition of cell proliferation after 4 days by Coulter counter analysis. Type of data set: cell-based. The gist of the method: as §2
The subject of data set [4] is Plasmodium falciparum. Put plainly: Antimalarial activity against wild type early trophozoite stage of Plasmodium falciparum D6 in human red blood cells assessed as [3H]hypoxanthine uptake after 96 hrs. Type of data set: functional, organism-based. An outline of the steps: as §1
Data set [5] can be described thus: Cytotoxicity against human C32 cells assessed as inhibition of cell proliferation after 4 days by Coulter counter analysis. Type of data set: cell-based. The gist of the method:
as §2

Data set [6] in a line: Inhibition of Plasmodium vivax N-terminal hexahistidine-tagged HGPRT. The gist of the method:
(§3)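 N-terminal hexa-histidine tagged enzymes purified to homogeneity by IMAC. Ki from Hanes' plots with guanine fixed at 60 μM and PRib-PP varied (2-1000 μM) according to Km(app); one concentration of each inhibitor.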

The nature of data set [7]: Inhibition of Plasmodium falciparum HGXPRT. The gist of the method:
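PfHGXPRT purified by a published procedure. Ki from Hanes' plots with guanine fixed at 60 μM and PRib-PP varied (2-1000 μM) according to Km(app); one concentration of each inhibitor.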

Data set [8] addresses T1, Hypoxanthine-guanine phosphoribosyltransferase (Homo sapiens, UniProt P00492).
T1 sequence (P00492 whole entry): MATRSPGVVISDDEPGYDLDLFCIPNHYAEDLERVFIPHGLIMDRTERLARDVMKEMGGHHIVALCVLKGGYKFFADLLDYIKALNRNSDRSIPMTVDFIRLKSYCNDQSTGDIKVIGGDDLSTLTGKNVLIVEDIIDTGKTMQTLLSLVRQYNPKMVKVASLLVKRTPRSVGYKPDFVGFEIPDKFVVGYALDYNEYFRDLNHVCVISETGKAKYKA
Kind of data set: Inhibition of human N-terminal hexahistidine-tagged HGPRT. An outline of the steps:
as §3

The structures appear in SMILES notation. Some results are limits rather than exact numbers.

For orientation: IC50 means the point on the concentration scale where inhibition reaches its midpoint. A word on the CC50: it is the concentration that lowers cell viability or growth by half. Turning to `CCCCCCCCCCCCCCCCOCCCOP(=O)(O)CCOCCn1cnc2c(=O)[nH]c(N)nc21`, the results for the IC50 in data set [1] and in data set [4] were 4.7 µM and 7.6 µM, respectively. In addition, the values for the CC50 at 96 h in data set [2], in data set [3] and in data set [5] were 36 µM, 61 µM and 61 µM, respectively.

For orientation: Ki means a dissociation constant, usually derived from enzyme kinetics or from competition with a known ligand. High values mean lower affinity, low ones higher affinity. For the compound `O=c1[nH]cnc2c1ncn2CC(COCP(=O)(O)O)COCP(=O)(O)O`, the inhibitory constant (Ki) in data set [6] is 2 µM; in data set [7] it was 5 µM; in data set [8], 1 µM.

Consider `CCOC(=O)[C@H](Cc1ccccc1)NP(=O)(COCC(COCP(=O)(N[C@@H](Cc1ccccc1)C(=O)OCC)N[C@@H](Cc1ccccc1)C(=O)OCC)Cn1cnc2c(=O)[nH]c(N)nc21)N[C@@H](Cc1ccccc1)C(=O)OCC`, for which the 50% inhibitory concentration (IC50) came to 7.1 µM in data set [1] and 9.7 µM in data set [4]. Further, the half-maximal cytotoxic concentration (CC50) at 96 h in data set [2] was 109 µM; in data set [3], over 300 µM; in data set [5], 130 µM.

In the case of `Nc1nc2c(ncn2CCOCCP(=O)(O)O)c(=O)[nH]1`, the CC50 at 96 h in data set [2], in data set [3] and in data set [5] was over 300 µM throughout. In data set [4], the 50% inhibitory concentration (IC50) came out at 242 µM.

Regarding `CCOC(=O)[C@H](C)NP(=O)(CCOCCn1cnc2c(=O)[nH]c(N)nc21)N[C@@H](C)C(=O)OCC`, the 50% inhibitory concentration (IC50) in data set [1] stood at 48 µM; in data set [4] it was 42 µM. The CC50 at 96 h in data set [2], in data set [3] and in data set [5] was over 300 µM each time.

In the case of `CCOC(=O)[C@H](Cc1ccccc1)NP(=O)(COCC(COCP(=O)(N[C@@H](Cc1ccccc1)C(=O)OCC)N[C@@H](Cc1ccccc1)C(=O)OCC)Cn1cnc2c(=O)[nH]cnc21)N[C@@H](Cc1ccccc1)C(=O)OCC`, the values for the IC50 in data set [1] and in data set [4] were 4 µM and 3.8 µM, respectively. Also, the cytotoxic concentration (CC50) at 96 h in data set [2] turned out to be 55 µM; in data set [3], 101 µM; in data set [5], 41 µM.

Turning to `Nc1nc2c(ncn2C(COCP(=O)(O)O)COCP(=O)(O)O)c(=O)[nH]1`, the Ki was 18 µM in data set [6], 2 µM in data set [7] and 37 µM in data set [8].

With `CCCCCCCCCCCCCCCCOCCCOP(=O)(CCOCCn1cnc2c(=O)[nH]c(N)nc21)OCCCOCCCCCCCCCCCCCCCC`, the results for the IC50 in data set [1] and in data set [4] were 68 µM and 59 µM, respectively. In addition, the CC50 at 96 h in data set [2], in data set [3] and in data set [5] was over 300 µM each time.

For `Nc1nc2c(ncn2CC(COCCP(=O)(O)O)OCCP(=O)(O)O)c(=O)[nH]1` (centres undefined), the Ki came out at 0.7 µM in data set [6], 0.5 µM in data set [7] and 0.6 µM in data set [8].

As for `Nc1nc2c(ncn2CC(COCP(=O)(O)O)COCP(=O)(O)O)c(=O)[nH]1`, the Ki came to 0.6 µM in data set [6], 0.07 µM in data set [7] and 0.03 µM in data set [8]. Moreover, the CC50 at 96 h in data set [2], in data set [3] and in data set [5] was over 300 µM each time.

For the origin of these results see ChEMBL document CHEMBL2321688, “Acyclic nucleoside phosphonates containing a second phosphonate group are potent inhibitors of 6-oxopurine phosphoribosyltransferases and have antimalarial activity” (J Med Chem, 2013).
